Results of several laboratories.
Cell line: OVCAR-8
Read-out: cell growth or viability

SMILES | test | setting | endpoint | result
COc1cc(-c2ccc(-c3ccc(C(=N)N)nc3)s2)cc(OC)c1OC | SRB | – | GI50 | 2.3 µM
Cc1cc(C)n(C(=S)[S][Au][PH](CCCCCC[PH]([Au][S]C(=S)n2nc(C)cc2C)(c2ccccc2)c2ccccc2)(c2ccccc2)c2ccccc2)n1 | – | – | GI50 | 0.597 µM
COc1cccc(Oc2ccccc2NC(=O)CNC(=O)c2cccc3ccccc23)c1 | SRB | 48 h | GI50 | 0.692 µM
COc1ccc(-c2ccc(-c3ccc(C(=N)N)nc3)s2)cc1Cl | SRB | – | GI50 | 2.6 µM
COc1ccc(C(=O)/C=C/c2cccc(Cl)c2Cl)cc1S(N)(=O)=O | SRB | 10 µM | inhibition | 164%
O=C1Nc2ccccc2C1=NNc1nnc2n1N=C(c1ccccc1)CS2 | SRB | 10 µM | inhibition | 41%
S=C([S][Au-][P+](CCCCCC[P+]([Au-][S]C(=S)n1cccn1)(c1ccccc1)c1ccccc1)(c1ccccc1)c1ccccc1)n1cccn1 | – | – | GI50 | 0.696 µM
COc1ccc(C(=O)/C=C/c2cccc(Cl)c2)cc1S(N)(=O)=O | SRB | 48 h | GI50 | 2.8 µM
